Measurements published in ChEMBL document CHEMBL1127651, “Molecular requirements for the inhibition of the tetracycline antiport protein and the effect of potent inhibitors on the growth of tetracycline-resistant bacteria” (J Med Chem, 1994).
Values after ≈ are worked out from the molar mass of the structure shown. Active and inactive are the calls of the source. No cut-off for these calls is given here.

How the values were obtained:
Escherichia coli [1] = assay: (§1) Inhibitory activity against tetracycline uptake in everted membrane vesicles derived from Tc-resistant Escherichia coli bearing class B tetracycline resistance efflux protein (Tet); type: functional
Outline: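 Everted inner membrane vesicles from E. coli D1-209 carrying plasmid R222 (class B Tc determinant on Tn10), energized with Li lactate; test compound added together with [³H]Tc. Accumulated [³H]Tc read at 2.5 min after energization, compared with uptake without analogue; CCCP-deenergized vesicles served as the negative control. IC50 = concentration giving 50% inhibition of uptake. Separately screened for disruption of the pH gradient by acridine orange fluorescence in vesicles from isogenic Tc-susceptible cells.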

Escherichia coli [2] = assay: Minimum inhibitory activity against tetracycline-susceptible Escherichia coli strain ML308-225 (Tet B on plasmid R222) in combination with doxycycline; No effect; type: functional, organism-based
Enterococcus faecalis [3] = assay: Minimum inhibitory activity against tetracycline-susceptible Enterococcus faecalis strain ATCC 9790; type: functional
Outline: (§2)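 Broth dilution MIC in Luria broth. Two-fold dilutions from a 10 mg/mL stock in H₂O or 1:1 H₂O/MeOH, test range 200–0.030 µg/mL, incubated 18–20 h at 37 °C. MIC = lowest amount inhibiting growth.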

Escherichia coli [4] = assay: Minimum inhibitory activity against tetracycline-susceptible Escherichia coli strain ML308-225; type: functional; outline: as §2
Escherichia coli [5] = assay: Minimum inhibitory activity against tetracycline-susceptible Escherichia coli strain ML308-225 (Tet A on plasmid pIP15); type: functional
Outline: (§3)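 Inoculum about 10⁶ cfu/mL into two-fold dilutions from 200 to 0.030 µg/mL, made from a 10 mg/mL stock in H₂O or 1:1 H₂O/MeOH. Incubated 18–20 h at 37 °C; MIC = amount inhibiting growth.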

Staphylococcus aureus [6] = assay: Minimum inhibitory activity against tetracycline-susceptible Staphylococcus aureus strain RN450 (Tet K on plasmid pT181); type: functional; outline: as §3
Staphylococcus aureus [7] = assay: Minimum inhibitory activity against tetracycline-susceptible Staphylococcus aureus strain RN450; type: functional; outline: as §2
Escherichia coli [8] = assay: Minimum inhibitory activity against tetracycline-susceptible Escherichia coli strain D31m4 (Tet B on plasmid pHCMI); type: functional; conditions: in the assay text read “tetracycline-resistant” for “tetracycline-susceptible”; outline: as §3
Enterococcus faecalis [9] = assay: Minimum inhibitory activity against tetracycline-susceptible Enterococcus faecalis strain ATCC 9790 (Tet L on plasmid MV158); type: functional; conditions: in the assay text read “tetracycline-resistant” for “tetracycline-susceptible”; outline: as §3
Escherichia coli [10] = assay: Minimum inhibitory activity against tetracycline-susceptible Escherichia coli strain D31m4; type: functional; outline: as §2
Escherichia coli [11] = assay: Minimum inhibitory activity against tetracycline-susceptible Escherichia coli strain ML308-225 (Tet B on plasmid R222); type: functional; outline: as §3
Escherichia coli [12] = assay: Minimum inhibitory activity against tetracycline-susceptible Escherichia coli strain ML308-225 (Tet B on plasmid R222) in combination with doxycycline; no effect; type: functional, organism-based
Escherichia coli [13] = assay: as §1; type: functional; remark: listed apart in the source
Outline: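 Everted inner-membrane vesicles from E. coli D1-209 carrying plasmid R222 (class B Tet on Tn10). Vesicles energized with Li lactate and given [³H]Tc together with the analogue. Accumulation read at 2.5 min against uptake without analogue. CCCP-deenergized vesicles served as negative control. IC50 is the concentration giving 50% inhibition of [³H]Tc uptake.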

Escherichia coli [14] = assay: Growth inhibitory activity against tetracycline-resistant ML308-225 bacterial strain of Escherichia coli; type: functional, organism-based
Outline: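 MIC by two-fold broth dilution in Luria broth from a 10 mg/mL stock, test range 200 to 0.030 µg/mL. Compounds dissolved in H2O or 1:1 H2O/MeOH. Inoculum about 10⁶ cfu/mL. Incubated 18–20 h at 37 °C. MIC taken as the lowest amount that inhibited growth.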

With COC(C(=O)[C@@H](O)C(C)O)C1Cc2cc3cc(O)c(C)c(O)c3c(O)c2C(=O)C1O (stereo partly specified) the IC50 (Escherichia coli [1]) was over 100 µM.
In the case of O=C1c2ccc(O)c(O)c2C(=O)c2c(O)ccc(O)c21 [QUINALIZARIN], the IC50 (Escherichia coli [1]) is reported as over 150 µM.
COc1cc(O)c2c(c1)C(=O)c1cc3c(c(O)c1C2=O)C(OC1OC(C)C(O)C(O)C1OC)C(OC)C(C)(O)C3=O (stereo unspecified) was tested, and the IC50 (Escherichia coli [1]) was over 75 µM.
C=C1c2cccc(O)c2C(=O)C2(Cl)C(=O)[C@]3(O)C(O)=C(C(N)=O)C(=O)[C@@H](N(C)C)C3CC12 (stereo partly specified) showed an IC50 (Escherichia coli [1]) of over 75 µM.
O=C(O)CC1CC(=O)c2c(O)ccc(Cl)c2S1 (stereo unspecified) was tested, and the IC50 (Escherichia coli [1]) was over 150 µM.
In the case of CN(C)[C@@H]1C(=O)C(C(N)=O)=C(O)[C@@]2(O)C(=O)C3(F)C(=O)c4c(O)cccc4CC3CC12 (stereo partly specified), the IC50 (Escherichia coli [1]) is reported as over 75 µM.
Work on COC(=O)C12Oc3ccc(-c4ccc5c(c4O)C(O)=C4C(=O)CC(C)C(O)C4(C(=O)OC)O5)c(O)c3C(O)=C1C(=O)CC(C)C2O (stereo unspecified) yielded an IC50 (Escherichia coli [1]) of over 75 µM.
In the case of CN(C)c1ccc2c(c1O)C(=O)C1=C(O)[C@]3(O)C(O)=C(C(N)=O)C(=O)[C@@H](N(C)C)C3CC1C2 (stereo partly specified), the IC50 (Escherichia coli [1]) is reported as 15.4 µM.
For CN(C)[C@@H]1C(=O)C(C(N)=O)=C(O)[C@@]2(O)C(O)=C3C(=O)c4c(O)cccc4[C@H](CSCCCCl)C3[C@H](O)C12 (stereo partly specified), the MIC (Escherichia coli [2]) was “inactive”, the IC50 (Escherichia coli [1]) was 0.6 µM and the MIC (Enterococcus faecalis [3]) was 0.6 µg/mL (≈ 1.08 µM). The MIC (Escherichia coli [4]) was 10 µg/mL (≈ 18.1 µM), the MIC (Escherichia coli [5]) was 50 µg/mL (≈ 90.4 µM) and the MIC (Staphylococcus aureus [6]) was 6.25 µg/mL (≈ 11.3 µM). The MIC (Staphylococcus aureus [7]) was 0.6 µg/mL (≈ 1.08 µM), the MIC (Escherichia coli [8]) was 6.25 µg/mL (≈ 11.3 µM) and the MIC (Enterococcus faecalis [9]) was 1.56 µg/mL (≈ 2.82 µM). The MIC (Escherichia coli [10]) was 2.5 µg/mL (≈ 4.52 µM) and the MIC (Escherichia coli [11]) was over 50 µg/mL.
CN(C)[C@@H]1C(=O)C(C(N)=O)=C(O)[C@@]2(O)C(O)=C3C(=O)c4c(O)cccc4[C@H](CSCCC(=O)O)C3CC12 (stereo partly specified) was tested, and the MIC (Escherichia coli [12]) was “inactive”, the MIC (Enterococcus faecalis [3]) was 10 µg/mL (≈ 18.8 µM) and the MIC (Escherichia coli [4]) was over 40 µg/mL. It also gave an MIC (Escherichia coli [5]) of over 50 µg/mL, an MIC (Staphylococcus aureus [6]) of 12.5 µg/mL (≈ 23.5 µM) and an MIC (Staphylococcus aureus [7]) of 2.5 µg/mL (≈ 4.69 µM). The MIC (Escherichia coli [8]) was over 50 µg/mL, the MIC (Enterococcus faecalis [9]) was 3.12 µg/mL (≈ 5.86 µM) and the MIC (Escherichia coli [10]) was 20 µg/mL (≈ 37.6 µM). For the same molecule, the MIC (Escherichia coli [11]) was over 50 µg/mL.
For Cc1cc(O)c2c(c1O)C(=O)c1cc(O)cc(O)c1C2=O [CATENARIN], the IC50 (Escherichia coli [1]) was over 150 µM.
CN(C)c1ccc(O)c2c1CC1CC3[C@H](N(C)C)C(=O)C(C(N)=O)=C(O)[C@@]3(O)C(O)=C1C2=O (stereo partly specified) gave an IC50 (Escherichia coli [1]) of 2.3 µM.
COc1cc(O)c2c(c1)C(=O)c1cc3c(c(O)c1C2=O)C(OC1OC(C)C(OC)C(O)C1OC)C(OC)C(C)(O)C3=O (stereo unspecified) showed an IC50 (Escherichia coli [1]) of over 75 µM.
With COC(=O)c1c(O)cccc1CC1CC(=O)[C@@]2(O)C(O)=C(C(N)=O)C(=O)[C@@H](N(C)C)C2C1 (stereo partly specified) the IC50 (Escherichia coli [1]) was over 75 µM.
In the case of CN(C)[C@@H]1C(=O)C(C(N)=O)=C(O)[C@@]2(O)C(O)=C3C(=O)c4c(O)cccc4[C@H](C[S+]([O-])c4ccccc4)C3CC12 (stereo partly specified), the IC50 (Escherichia coli [1]) is reported as 0.7 µM.
Molecule CC(=O)Oc1cccc2c1C(=O)C1=C(O)[C@]3(OC(C)=O)C(O)=C(C(N)=O)C(=O)[C@@H](N(C)C)C3CC1[C@]2(C)O (stereo partly specified) has an IC50 (Escherichia coli [1]) of over 75 µM.
For COc1cccc2c1C(=O)c1c(O)c3c(c(O)c1C2=O)C[C@@](O)(C(=O)CO)C[C@@H]3O[C@H]1C[C@H](N)[C@H](O)[C@H](C)O1 [DOXORUBICIN], the IC50 (Escherichia coli [1]) was over 75 µM.
In the case of CC(=O)C1CCC2C(=O)C3=C(O)c4c(O)ccc(O)c4CC3CC2C1 (stereo unspecified), the IC50 (Escherichia coli [1]) is reported as over 75 µM.
In the case of O=CCC1CC(=O)c2c(O)ccc(Cl)c2S1 (stereo unspecified), the IC50 (Escherichia coli [1]) is reported as over 75 µM.
With CN(C)[C@@H]1C(=O)C(C(N)=O)=C(O)[C@@]2(O)C(O)=C3C(=O)c4c(O)cccc4SC3CC12 (stereo partly specified) the IC50 (Escherichia coli [1]) was 4.6 µM.
COC(C(=O)[C@@H](O)[C@@H](C)O)C1Cc2cc3cc(O)cc(O)c3c(O)c2C(=O)C1O (stereo partly specified) gave an IC50 (Escherichia coli [1]) of over 100 µM.
For CC(=O)OC1=CC[C@H]2CC3C(=C(O)c4c(O)cccc4C3O[Si](C)(C)C(C)(C)C)C(=O)[C@H]2C1 (stereo partly specified), the IC50 (Escherichia coli [1]) was over 150 µM.
For COc1ccc(Cl)c2c1C(=O)CC(CC(=O)O)S2 (stereo unspecified), the IC50 (Escherichia coli [1]) was over 150 µM.
With CC(=O)OC1=C(Sc2ccccc2)C[C@H]2Cc3cc4cccc(O)c4c(O)c3C(=O)[C@H]2C1 the IC50 (Escherichia coli [1]) was over 150 µM.
In the case of CC1CC(=O)C2=C(O)c3c(O)ccc(O)c3CC2C1 (stereo unspecified), the IC50 (Escherichia coli [1]) is reported as over 130 µM.
Work on CN(C)[C@@H]1C(=O)C(C(N)=O)=C(O)[C@@]2(O)C(=O)C3C(=O)c4c(O)ccc(Cl)c4[C@@](C)(O)C3CC12 (stereo partly specified) yielded an IC50 (Escherichia coli [1]) of over 75 µM.
With CN(C)[C@@H]1C(=O)C(C(N)=O)=C(O)[C@@]2(O)C(O)=C3C(=O)c4c(ccc([N+](=O)[O-])c4O)CC3CC12 (stereo partly specified) the IC50 (Escherichia coli [1]) was 12.3 µM.
In the case of COc1cc(O)c2c(c1Cl)CC1CC3[C@H](N(C)C)C(=O)C(C(N)=O)=C(O)[C@@]3(O)C(O)=C1C2=O (stereo partly specified), the IC50 (Escherichia coli [1]) is reported as 19.5 µM.
For O=CCC1CC(=O)c2c(O)cccc2S1 (stereo unspecified), the IC50 (Escherichia coli [1]) was over 75 µM.
For CC(=O)SC[C@H]1c2cccc(O)c2C(=O)C2=C(O)[C@]3(O)C(O)=C(C(N)=O)C(=O)[C@@H](N(C)C)C3[C@@H](O)C21 (stereo partly specified), the IC50 (Escherichia coli [1]) was 4.6 µM.
CCCSC[C@H]1c2cccc(O)c2C(=O)C2=C(O)[C@]3(O)C(O)=C(C(N)=O)C(=O)[C@@H](N(C)C)C3[C@@H](O)C21 (stereo partly specified) was tested, and the MIC (Escherichia coli [2]) was “inactive”, the MIC (Enterococcus faecalis [3]) was 1.25 µg/mL (≈ 2.41 µM) and the MIC (Escherichia coli [4]) was 40 µg/mL (≈ 77.1 µM). It also gave an MIC (Escherichia coli [5]) of over 50 µg/mL, an MIC (Staphylococcus aureus [6]) of 12.5 µg/mL (≈ 24.1 µM) and an MIC (Staphylococcus aureus [7]) of 0.6 µg/mL (≈ 1.16 µM). For the same molecule, the MIC (Escherichia coli [8]) was 12.5 µg/mL (≈ 24.1 µM), the MIC (Enterococcus faecalis [9]) was 1.56 µg/mL (≈ 3.01 µM) and the MIC (Escherichia coli [10]) was 10 µg/mL (≈ 19.3 µM). For the same molecule, the MIC (Escherichia coli [11]) was over 50 µg/mL.
With C[C@H]1c2cccc(O)c2C(=O)C2=C(O)[C@]3(O)C(=O)C(C(N)=O)=C(O)[C@@H](N(C)C)[C@@H]3[C@@H](O)[C@@H]21.O [DOXYCYCLINE] the IC50 (Escherichia coli [1]) was over 75 µM, the MIC (Enterococcus faecalis [3]) was 0.25 µg/mL and the MIC (Escherichia coli [13]) was 0.5 µg/mL. The MIC (Escherichia coli [5]) was 50 µg/mL, the MIC (Staphylococcus aureus [6]) was 12.5 µg/mL and the MIC (Staphylococcus aureus [7]) was 0.25 µg/mL. It also gave an MIC (Escherichia coli [8]) of 12.5 µg/mL, an MIC (Enterococcus faecalis [9]) of 6.25 µg/mL and an IC50 (Escherichia coli [14]) of 9.2 µM. It also gave an MIC (Escherichia coli [10]) of 0.5 µg/mL and an MIC (Escherichia coli [11]) of over 50 µg/mL.
CN(C)[C@@H]1C(=O)C(C(N)=O)=C(O)[C@@]2(O)C(O)=C3C(=O)c4c(O)cccc4[C@H](CS)C3[C@H](O)C12 (stereo partly specified) was tested, and the IC50 (Escherichia coli [1]) was 4.6 µM.
